Laboratory results taken from ChEMBL document CHEMBL3102806, “1,2,4-Triazole/oxime hybrids as new strategy for nitric oxide donors: Synthesis, anti-inflammatory, ulceroginicity and antiproliferative activities” (Eur J Med Chem, 2014).

Assays:
[1] = Growth inhibition of human OVCAR4 cells after 48 hrs by sulforhodamine B assay; assay type: functional; details: OVCAR-4, 48 h
Summary of the method: (§1)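 NCI 60-cell-line panel (nine tumour subpanels), five-dose format: 10-fold dilutions from 10^-4 to 10^-8 M, 48 h continuous exposure, SRB protein stain. Percent growth at each level is derived from time-zero, untreated control and treated absorbances. GI50 is the concentration where [(Ti−Tz)/(C−Tz)]×100 = 50. Values outside the tested range are reported as above or below the limit.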

SF-268 = experiment: Growth inhibition of human SF268 cells after 48 hrs by sulforhodamine B assay; assay type: functional; details: SF-268, 48 h; summary of the method: as §1
[2] = read-out: LC50 (the source's name)

Q: With `COc1ccc(-c2nnc(SCC(=O)Nc3ccc(/C(C)=N/O)cc3)n2-c2ccccc2)cc1OC` as the molecule, how does the GI50 [1] read?
A: > 100 µM

Q: And the TGI [1]?
A: > 100 µM

Q: And the CC50 [1, 2]?
A: > 100 µM

Q: And the GI50 (SF-268)?
A: 3.07 µM

Q: And the TGI (SF-268)?
A: 20.3 µM

Q: And the CC50 (SF-268; [2])?
A: > 100 µM
